Reference: ChEMBL document CHEMBL1131242, “6beta-Acetoxynortropane: a potent muscarinic agonist with apparent selectivity toward M2-receptors” (J Med Chem, 1998)
Numbering of substitutions follows the chain as printed.

How the values were obtained:
[1] = biological target: T1, Neuronal acetylcholine receptor; alpha4/beta2 (Rattus norvegicus) (UniProt P09483+P12390); experiment: (§1) The compound was evaluated for percentage inhibition of binding of [3H]- nicotine to Nicotinic acetylcholine receptor alpha4-beta2 in Rat Cerebral Cortical Membranes; type: protein-complex assay; design: concentration or dose not given beside the values; conditions: concentration not given here
In short: (§2)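 Rat cerebral cortex membranes with 0.2 nM [3H]nicotine in HEPES binding buffer pH 7.4 containing 200 µM diisopropyl fluorophosphate. Incubation was 120 min at 0–4 °C, in triplicate. Nonspecific binding used 1 µM nicotine. Samples were filtered through polyethylenimine-soaked GF/B filters and counted.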

[2] = biological target: T2, Muscarinic acetylcholine receptor M1 (Rattus norvegicus) (UniProt P08482); experiment: Percentage inhibition of binding of [3H]quinuclidinyl benzilate to muscarinic acetylcholine receptor M1 in rat cerebral cortical membranes; type: cell membranes; design: concentration or dose not given beside the values; conditions: Membrane, concentration not given here
T2 sequence (whole entry): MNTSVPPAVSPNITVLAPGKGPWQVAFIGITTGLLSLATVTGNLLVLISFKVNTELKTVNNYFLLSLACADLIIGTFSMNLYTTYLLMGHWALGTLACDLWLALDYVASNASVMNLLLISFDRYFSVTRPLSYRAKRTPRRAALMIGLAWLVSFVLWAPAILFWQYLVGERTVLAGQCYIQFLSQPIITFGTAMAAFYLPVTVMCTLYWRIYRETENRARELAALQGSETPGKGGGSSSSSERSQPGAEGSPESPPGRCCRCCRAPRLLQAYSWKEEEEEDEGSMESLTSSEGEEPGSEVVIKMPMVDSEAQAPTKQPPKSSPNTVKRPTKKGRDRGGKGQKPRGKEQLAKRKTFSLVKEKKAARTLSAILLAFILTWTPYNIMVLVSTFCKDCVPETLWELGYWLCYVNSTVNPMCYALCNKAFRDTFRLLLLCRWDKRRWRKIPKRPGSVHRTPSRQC
In short: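 Rat cerebral cortex membranes were homogenised in 50 mM Tris-HCl pH 7.4 and diluted in HEPES binding buffer. They were incubated with 0.2 nM [3H]quinuclidinyl benzilate in 20 mM HEPES pH 7.4 with 10 mM MgCl2 and 100 mM NaCl for 30 min at 37 °C, in triplicate. Nonspecific binding used 1 µM atropine. Filtration was followed by scintillation counting.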

[3] = biological target: T1, Neuronal acetylcholine receptor; alpha4/beta2 (Rattus norvegicus); experiment: Inhibition of binding of [3H]nicotine to Nicotinic acetylcholine receptor alpha4-beta2 in rat cerebral cortical membranes at 100 uM concentration; type: cell membranes; conditions: Membrane
In short: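 [3H]nicotine (0.2 nM) binding to rat cortical membranes, with 200 µM diisopropyl fluorophosphate, 120 min at 0–4 °C, triplicate. Nonspecific binding with 1 µM nicotine. Percent inhibition at 100 µM test agent; mean ± SEM, n = 4.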

[4] = biological target: T3, Muscarinic acetylcholine receptor M3 (Homo sapiens, UniProt P20309); experiment: Inhibition of binding of [3H]quinuclidinyl benzilate to human Muscarinic acetylcholine receptor M3 in membranes of transfected CHO cells at 100 uM concentration; conditions: Membrane
T3 sequence (P20309 whole entry, looked up): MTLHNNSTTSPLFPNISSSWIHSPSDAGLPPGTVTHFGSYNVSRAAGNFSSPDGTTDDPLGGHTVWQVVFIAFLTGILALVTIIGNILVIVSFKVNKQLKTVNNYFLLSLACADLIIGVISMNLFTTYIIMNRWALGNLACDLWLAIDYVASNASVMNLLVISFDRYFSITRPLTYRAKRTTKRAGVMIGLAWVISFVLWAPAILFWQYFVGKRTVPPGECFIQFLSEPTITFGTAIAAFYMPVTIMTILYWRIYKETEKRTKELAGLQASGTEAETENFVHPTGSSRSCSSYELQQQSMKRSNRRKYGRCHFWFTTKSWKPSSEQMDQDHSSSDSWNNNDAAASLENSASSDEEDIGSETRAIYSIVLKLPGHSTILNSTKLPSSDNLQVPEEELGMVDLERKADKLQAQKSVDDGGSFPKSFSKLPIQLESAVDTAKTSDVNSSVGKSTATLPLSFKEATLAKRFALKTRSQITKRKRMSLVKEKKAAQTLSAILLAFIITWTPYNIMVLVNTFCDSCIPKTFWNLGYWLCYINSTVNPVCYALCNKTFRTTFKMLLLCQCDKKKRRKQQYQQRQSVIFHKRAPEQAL

[5] = biological target: T3, Muscarinic acetylcholine receptor M3; experiment: Percentage inhibition of binding of [3H]quinuclidinyl benzilate to muscarinic receptors in membranes of CHO cells transfected with Muscarinic acetylcholine receptor M3; type: cell membranes; conditions: concentration not given here
[6] = biological target: T4, Muscarinic acetylcholine receptor M1 (Homo sapiens) (UniProt P11229); experiment: Percentage inhibition of binding of [3H]quinuclidinyl benzilate to muscarinic receptors in membranes of CHO cells transfected with Muscarinic acetylcholine receptor M1; type: cell membranes; conditions: concentration not given here
T4 sequence (whole entry): T2 sequence (whole entry) with V5A, S254T, S309P, K320R, G337A, V413I
In short: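 Membranes from CHO cells expressing human M1–M4 receptors in 25 mM sodium phosphate pH 7.4 with 5 mM MgCl2, 30 min at 37 °C, triplicate. [3H]quinuclidinyl benzilate was 0.2 nM for M1 and M3 and 0.1 nM for M2 and M4. Nonspecific binding used 10 µM atropine for M1 and 1 µM for the others.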

[7] = biological target: T5, Neuronal acetylcholine receptor; alpha4/beta2 (Rattus norvegicus, UniProt P09483+P12390); experiment: Inhibition of binding of [3H]nicotine to Nicotinic acetylcholine receptor alpha4-beta2 in rat cerebral cortical membranes; type: cell membranes, Membrane; in short: as §2
T5 sequence (P09483 whole entry): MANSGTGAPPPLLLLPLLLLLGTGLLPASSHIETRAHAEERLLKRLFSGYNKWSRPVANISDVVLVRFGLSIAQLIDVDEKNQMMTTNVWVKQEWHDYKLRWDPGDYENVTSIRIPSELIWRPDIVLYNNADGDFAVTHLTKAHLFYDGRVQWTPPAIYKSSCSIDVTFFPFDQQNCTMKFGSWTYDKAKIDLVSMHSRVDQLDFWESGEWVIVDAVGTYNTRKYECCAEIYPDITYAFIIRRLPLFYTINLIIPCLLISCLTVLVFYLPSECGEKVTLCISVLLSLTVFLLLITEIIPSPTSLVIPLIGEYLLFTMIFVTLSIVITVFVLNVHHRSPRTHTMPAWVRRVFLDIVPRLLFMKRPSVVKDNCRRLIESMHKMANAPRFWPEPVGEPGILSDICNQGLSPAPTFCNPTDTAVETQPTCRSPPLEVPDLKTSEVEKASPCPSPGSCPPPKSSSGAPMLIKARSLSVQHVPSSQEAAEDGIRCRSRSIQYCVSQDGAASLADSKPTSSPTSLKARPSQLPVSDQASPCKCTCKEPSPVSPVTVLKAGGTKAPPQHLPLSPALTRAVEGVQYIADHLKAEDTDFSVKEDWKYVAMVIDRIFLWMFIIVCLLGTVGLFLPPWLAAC
T5 sequence (P12390 whole entry): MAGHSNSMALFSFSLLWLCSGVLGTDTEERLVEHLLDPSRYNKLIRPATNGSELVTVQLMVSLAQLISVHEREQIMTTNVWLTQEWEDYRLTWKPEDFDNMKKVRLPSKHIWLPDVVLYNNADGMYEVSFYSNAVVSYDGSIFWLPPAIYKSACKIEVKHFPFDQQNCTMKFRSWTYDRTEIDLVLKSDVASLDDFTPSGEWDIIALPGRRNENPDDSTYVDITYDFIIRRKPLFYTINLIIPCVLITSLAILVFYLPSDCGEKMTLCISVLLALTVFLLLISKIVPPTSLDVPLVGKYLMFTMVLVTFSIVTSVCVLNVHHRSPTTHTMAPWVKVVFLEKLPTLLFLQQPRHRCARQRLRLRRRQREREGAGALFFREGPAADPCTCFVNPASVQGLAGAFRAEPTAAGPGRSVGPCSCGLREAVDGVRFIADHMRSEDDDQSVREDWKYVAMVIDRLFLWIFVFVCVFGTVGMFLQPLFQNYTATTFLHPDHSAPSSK

[8] = biological target: T5, Neuronal acetylcholine receptor; alpha4/beta2; experiment: as §1; type: protein-complex assay; in short: as §2

SMILES | inhibition [1] [%] | inhibition [2] [%] | inhibition [3] [%] | inhibition [4] [%] | inhibition [5] [%] | inhibition [6] [%] | Ki [7] [µM] | Ki [8] [µM]
COC(=O)[C@H]1CC2NC1CC[C@H]2OC(C)=O (some centres undefined) | 19 | 1 | 19 |  |  |  |  | 
CCSC1CCC2NC1CC2C(=O)OC (centres undefined) | 50 | 7 | 50 |  |  |  |  | 
CC(=O)O[C@@H]1CCC2NC1C[C@@H]2S(=O)(=O)c1ccccc1 (some centres undefined) | 10 | 6 | 10 |  |  |  |  | 
COC(=O)C1CC2NC1CCC21SCCS1 (centres undefined) | 36 | 3 | 36 |  |  |  |  | 
CC(=O)OC1CC2CC(=O)CC1N2 (centres undefined) | 13 | 11 | 13 |  |  |  |  | 
CC(=O)OC1CC2CC(=O)CC1N2C (centres undefined) | 5 | 0 | 5 |  |  |  |  | 
COC(=O)C1C(O)CC2CCC1N2C (centres undefined) | 11 | 27 | 11 | 28 | 19 | 13 |  | 
COC(=O)[C@H]1CC2NC1CC[C@H]2O (some centres undefined) |  |  |  |  |  |  | 64 | 64
CC(=O)O[C@H]1CCC2NC1C[C@@H]2S(=O)(=O)c1ccccc1 (some centres undefined) | 16 | 0 | 16 |  |  |  |  | 
